IC50, Ratio IC50 and ED50 data for 14 compounds are collected here from ChEMBL document CHEMBL4316658, “Structure and Absolute Configuration of Abietane Diterpenoids from Salvia clinopodioides: Antioxidant, Antiprotozoal, and Antipropulsive Activities” (J Nat Prod, 2019).

For orientation: pIC50 means the IC50 on a negative log10 scale, so that one unit is a factor of ten.

Test [1] has as its system Brain. The test can be described thus: Antioxidant activity in Wistar rat brain homogenate assessed as inhibition of […] lipid peroxidation by measuring reduction in TBARS level preincubated for 30 mins followed by […] and measured after 1 hr. As to conditions: for pIC50: Rattus norvegicus, Wistar, Brain, read-out: IC50; call rule not given here. It counts as functional, tissue-based. Put shortly:
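Adult male Wistar rat whole brain homogenized 1/10 (w/v) in PBS pH 7.4. Spun 10 min at 800 rcf; supernatant set to 2.666 mg protein/mL. Supernatant with EDTA and compound in DMSO preincubated 30 min at 37 °C. FeSO4 added (10 μM final), then 1 h at 37 °C. TBA/TCA reagent added, heated 80 °C 30 min, A540 read. Calibrated against TMP standard curve; IC50 by linear regression.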

Test [2] is described as follows: Antioxidant activity assessed as DPPH radical scavenging activity measured after 30 mins. Format: functional. As to conditions: for pIC50: read-out: IC50. Put shortly:
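Test compound solution (50 μL) mixed with 150 μL ethanolic DPPH, 100 μM final; 37 °C for 30 min; absorbance at 515 nm. Percent inhibition relative to a 100 μM DPPH ethanol blank.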

The next test concerns Entamoeba histolytica. The test can be described thus: Antiparasitic activity against Entamoeba histolytica HM1-IMSS trophozoites assessed as inhibition of parasitic growth treated for 48 hrs followed by compound washout and measured after 48 hrs by MTT/PMS dye based colorimetric method. Format: functional, organism-based. Conditions: HM-1:IMSS. Put shortly:
(§1)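 Axenic log-phase trophozoites in TYI-S-33 medium: E. histolytica HM1-IMSS with 10% heat-inactivated bovine serum (6 × 10^3 cells); G. lamblia IMSS:8909:1 with 10% calf serum and bovine bile (5 × 10^4 cells). Exposed 48 h at 37 °C to 2.5−200 μg/mL in DMSO, then subcultured drug-free 48 h. Counted by hemocytometer, confirmed by MTT/PMS formazan at 570 nm. Duplicates, ≥3 repeats; IC50 by probit regression.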

The next test deals with Giardia intestinalis. The test can be described thus: Antiparasitic activity against Giardia intestinalis IMSS:0989:1 assessed as inhibition of parasitic growth treated for 48 hrs followed by compound washout and measured after 48 hrs by MTT/PMS dye based colorimetric method. It counts as functional, organism-based. As to conditions: Giardia duodenalis, IMSS:0989:1, 48 h. Put shortly:
as §1

Test [3] has as its system Brain. The test can be described thus: Potency index, ratio of BHT IC50 to test compound IC50 for antioxidant activity in Wistar rat brain homogenate assessed as inhibition of FeCl2-induced lipid peroxidation. It counts as functional, tissue-based.
For test [4], the system named is Brain. The test can be described thus: Potency index, ratio of quercetin IC50 to test compound IC50 for antioxidant activity in Wistar rat brain homogenate assessed as inhibition of FeCl2-induced lipid peroxidation. Format: functional, tissue-based.
For a further test, the system named is Rattus norvegicus. The test can be described thus: Antidiarrheal activity in po dosed Sprague-Dawley rat assessed as inhibition of charcoal-gum acacia-induced hyperperistalsis by measuring reduction in distance travelled by charcoal from pylorus to cecum pretreated for 20 mins followed by charcoal meal stimulation and measured after 30 mins. Conditions: read-out: ID50 (the source's name). It counts as functional.

pIC50: −log10 of the molar value. Where a name gives a salt, the structure may show the parent alone.

For `COc1c(C(C)C)cc2c(c1O)C[C@]13CCC[C@](C)(C(=O)O1)[C@@H]3CC2`, the negative-log IC50 (pIC50) in the test on Brain [1] is 4.39. Also, the IC50 entry in test [2] is given as “Not Active”.

For `Cc1ncc([N+](=O)[O-])n1CCO` [METRONIDAZOLE], the pIC50 with Entamoeba histolytica is 6.70; in the test with Giardia intestinalis it was 5.92.

For `CC(C)c1cc2c(c(O)c1O)[C@]13CCC[C@](C)([C@H](O)OC1=O)[C@@H]3CC2`, the negative logarithm of the IC50 (pIC50) in the test on Brain [1] was 5.23; in test [2], 4.61; in the test with Entamoeba histolytica it was 4.42; in the test on Giardia intestinalis, 4.20. In addition, the Ratio IC50 is 5 in the test on Brain [3] and 4 with Brain [4]. In the test on Rattus norvegicus, the ED50 is 4.1 µmol/kg.

With `O=c1c(O)c(-c2ccc(O)c(O)c2)oc2cc(O)cc(O)c12` [QUERCETIN], the negative logarithm of the IC50 (pIC50) in test [2] was 4.96. The ED50 with Rattus norvegicus stood at 1.1 µmol/kg.

On to `CC[C@H]1CN2CCc3cc(OC)c(OC)cc3[C@@H]2C[C@@H]1C[C@H]1NCCc2cc(OC)c(OC)cc21` [EMETINE], for which the pIC50 in the test on Giardia intestinalis was 6.10.

Take `CC(C)c1cc2c(c(O)c1O)[C@]13CCC[C@](C)(COC1=O)[C@@H]3CC2`: the negative-log IC50 (pIC50) was 5.57 in the test with Brain [1], 4.52 in test [2], 4.50 in the test on Entamoeba histolytica and 4.31 in the test with Giardia intestinalis. In addition, the Ratio IC50 with Brain [3] and with Brain [4] was 2 in each case. Further, the ED50 with Rattus norvegicus is 5.5 µmol/kg.

Take `COc1c(C(C)C)cc2c(c1O)[C@]13CCC[C@](C)([C@H](O)OC1=O)[C@@H]3CC2`: the IC50 result (with Brain [1]; in test [2]) was “Not Active” throughout. Besides, the values for the pIC50 with Entamoeba histolytica and in the test with Giardia intestinalis were 4.37 and 4.17, respectively. Moreover, in the test with Rattus norvegicus, the ED50 was determined as 2.2 µmol/kg.

On to `COc1c(C(C)C)cc2c(c1OC(C)=O)[C@]13CCC[C@](C)([C@H](OC(C)=O)OC1=O)[C@@H]3CC2`, for which the IC50 entry (in the test with Brain [1]; in test [2]) was “Not Active” in each case.

Consider `Cc1c(C)c2c(c(C)c1O)CC[C@@](C)(CCC[C@H](C)CCC[C@H](C)CCCC(C)C)O2` [ALPHA-TOCOPHEROL], for which, in test [2], the pIC50 was 4.50.

As for `Cc1cc(C(C)(C)C)c(O)c(C(C)(C)C)c1` [BUTYLATED HYDROXYTOLUENE], in the test on Brain [1], the pIC50 was 5.92.

As for `COC(=O)[C@]12CCC[C@](C)(C=O)[C@@H]1CCc1cc(C(C)C)c(OC)c(O)c12`, the pIC50 is 4.72 in the test on Brain [1], 4.31 with Entamoeba histolytica and 4.21 in the test on Giardia intestinalis. Moreover, in test [2], the IC50 result is listed as “Not Active”.

For the compound `CN(C)C(=O)C(CCN1CCC(O)(c2ccc(Cl)cc2)CC1)(c1ccccc1)c1ccccc1` [LOPERAMIDE HYDROCHLORIDE], in the test with Rattus norvegicus, the ED50 worked out at 0.2 µmol/kg.

As to `CC(=O)Oc1c(C(C)C)cc2c(c1OC(C)=O)[C@]13CCC[C@](C)([C@H](OC(C)=O)OC1=O)[C@@H]3CC2`, the IC50 result (in the test with Brain [1]; in test [2]) was “Not Active” throughout. In addition, the pIC50 with Entamoeba histolytica is 4.40; with Giardia intestinalis, 4.32. In addition, the ED50 with Rattus norvegicus came out at 2.7 µmol/kg.

`COc1c(C(C)C)cc2c(c1O)[C@]13CCC[C@](C)([C@H](OC(C)=O)OC1=O)[C@@H]3CC2`: the IC50 result (in the test with Brain [1]; in test [2]) was “Not Active” throughout. Further, the negative logarithm of the IC50 (pIC50) in the test on Entamoeba histolytica was 4.46; with Giardia intestinalis, 4.33.
